Measured values reported in ChEMBL document CHEMBL6071188, “Synthesis and In Vivo Profiling of Desymmetrized Antimalarial Trioxolanes with Diverse Carbamate Side Chains” (ACS Med Chem Lett, 2024).
≈ marks a conversion by molar mass, not a printed value. Calls of active or inactive are those of the source. No cut-off for these calls is given here.

Tested on: not listed separately
Assay: Half life in male CD1 mouse at 10 mg/kg, po measured upto 24 hrs
Assay type: ADME, organism-based
Conditions: in vivo

Structure (SMILES)	t1/2
CC(C)(N)CNC(=O)O[C@@H]1CCC[C@]2(C1)OOC1(O2)C2CC3CC(C2)CC1C3 (some centres not stated)	2.09 h
NCCNC(=O)O[C@H]1CCC[C@@]2(C1)OOC1(O2)C2CC3CC(C2)CC1C3 (some centres not stated)	1.66 h
CC(C)(N)CNC(=O)O[C@H]1CCC[C@@]2(C1)OOC1(O2)C2CC3CC(C2)CC1C3 (some centres not stated)	1.44 h

Tested on: Plasmodium berghei
Assay: Antiplasmodial activity Plasmodium berghei ANKA infected in female NMRI mouse model assessed as cure rate at 10 mg/kg, po administered as three consecutive dose daily for 24 to 72 hrs post infection by giemsa staining based microscopy analysis relative to control
Assay type: functional
Conditions: time 24-72 hrs

Structure (SMILES)	Activity
CC(C)(N)CNC(=O)C[C@H]1CC[C@]2(CC1)OO[C@]1(O2)C2CC3CC(C2)CC1C3	67%

Tested on: not listed separately
Assay: Volume of distribution at steady state in male CD1 mouse at 3 mg/kg, iv measured upto 24 hrs
Assay type: ADME, organism-based
Conditions: in vivo
Method in brief: (§1)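 Male CD1 mice, n = 3 per group, dosed IV at 3 mg/kg or PO at 10 mg/kg in 10% DMSO/50% PEG400/40% of 20% HP-β-CD in water. Samples below the limit of quantitation excluded from parameters and mean concentrations.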

Structure (SMILES)	Vdss
CC(C)(N)CNC(=O)O[C@@H]1CCC[C@]2(C1)OOC1(O2)C2CC3CC(C2)CC1C3 (some centres not stated)	2.79 L/kg
NCCNC(=O)O[C@H]1CCC[C@@]2(C1)OOC1(O2)C2CC3CC(C2)CC1C3 (some centres not stated)	2.33 L/kg
CC(C)(N)CNC(=O)O[C@H]1CCC[C@@]2(C1)OOC1(O2)C2CC3CC(C2)CC1C3 (some centres not stated)	2.5 L/kg

Tested on: not listed separately
Assay: Clearance in male CD1 mouse at 3 mg/kg, iv measured upto 24 hrs
Assay type: ADME, organism-based
Conditions: in vivo
Method in brief: as §1

Structure (SMILES)	CL
CC(C)(N)CNC(=O)O[C@@H]1CCC[C@]2(C1)OOC1(O2)C2CC3CC(C2)CC1C3 (some centres not stated)	108 mL/min/kg
NCCNC(=O)O[C@H]1CCC[C@@]2(C1)OOC1(O2)C2CC3CC(C2)CC1C3 (some centres not stated)	66 mL/min/kg
CC(C)(N)CNC(=O)O[C@H]1CCC[C@@]2(C1)OOC1(O2)C2CC3CC(C2)CC1C3 (some centres not stated)	77 mL/min/kg

Tested on: not listed separately
Assay: Solubility of the compound in PBS buffer at pH 7.4 at 2 mg/ml incubated for 5 to 6 hrs by LC-MS analysis
Assay type: physicochemical
Conditions: time 5-6 hrs

Structure (SMILES)	solubility
CC(C)(N)CNC(=O)C[C@H]1CC[C@]2(CC1)OO[C@]1(O2)C2CC3CC(C2)CC1C3	504 µM (≈ 198 µg/mL)

Tested on: not listed separately
Assay: Solubility of the compound in PBS buffer at pH 7.4
Assay type: physicochemical
Conditions: not given

Structure (SMILES)	solubility kinetic
NCCNC(=O)O[C@H]1CCC[C@@]2(C1)OOC1(O2)C2CC3CC(C2)CC1C3 (some centres not stated)	144 µM (≈ 52.8 µg/mL)
CC(C)(N)CNC(=O)O[C@H]1CCC[C@@]2(C1)OOC1(O2)C2CC3CC(C2)CC1C3 (some centres not stated)	174 µM (≈ 68.6 µg/mL)

Tested on: Plasmodium berghei
Assay: Antiplasmodial activity against Plasmodium berghei infected in female Swiss Webster mouse model assessed as reduction in parasitemia at 20 mg/kg, po administered once daily for 2 days and measured upto 30 days by giemsa staining based microscopic analysis
Assay type: functional, organism-based
Conditions: time 30.0 day
Method in brief: (§2)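 Female Swiss Webster mice (~20 g) infected ip with 10^6 P. berghei-infected erythrocytes from a donor mouse. Dosing by oral gavage once daily for 1–2 days starting 1 h post-inoculation, in 10% DMSO/50% PEG400/40% of 20% HP-β-CD in water. Five mice per arm. Daily Giemsa smears from day 7, counting infected cells per 1000 erythrocytes. Body weight tracked. Euthanasia at >50% parasitemia or >15% weight loss. Followed to day 30; cure means no parasitemia at day 30. Survival reported as the day of the longest-surviving mouse.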

Structure (SMILES)	Activity
NCCNC(=O)O[C@H]1CCC[C@@]2(C1)OOC1(O2)C2CC3CC(C2)CC1C3 (some centres not stated)	Active
CC(C)(N)CNC(=O)O[C@H]1CCC[C@@]2(C1)OOC1(O2)C2CC3CC(C2)CC1C3 (some centres not stated)	Active

Tested on: Plasmodium berghei
Assay: Antiplasmodial activity against Plasmodium berghei infected in female Swiss Webster mouse model assessed as survival at 10 mg/kg, po administered once daily for 2 days and measured upto 30 days
Assay type: functional
Conditions: time 30 day
Method in brief: as §2

Structure (SMILES)	Survival
CC(C)(N)CNC(=O)C[C@H]1CC[C@]2(CC1)OO[C@]1(O2)C2CC3CC(C2)CC1C3	14 days
NCCNC(=O)O[C@H]1CCC[C@@]2(C1)OOC1(O2)C2CC3CC(C2)CC1C3 (some centres not stated)	30 days
CC(C)(N)CNC(=O)O[C@H]1CCC[C@@]2(C1)OOC1(O2)C2CC3CC(C2)CC1C3 (some centres not stated)	30 days

Tested on: not listed separately
Assay: Metabolic stability in human liver microsomes assessed as intrinsic clearance
Assay type: ADME, Microsome
Conditions: liver microsomes, read-out: CLH

Structure (SMILES)	microsomal CLint
CC(C)(N)CNC(=O)C[C@H]1CC[C@]2(CC1)OO[C@]1(O2)C2CC3CC(C2)CC1C3	< 7 µL/min/mg
CC(C)(N)CNC(=O)O[C@@H]1CCC[C@]2(C1)OOC1(O2)C2CC3CC(C2)CC1C3 (some centres not stated)	12.8 µL/min/mg
CC(C)(N)CNC(=O)O[C@H]1CCC[C@@]2(C1)OOC1(O2)C2CC3CC(C2)CC1C3 (some centres not stated)	< 11.5 µL/min/mg

Same assay, conditions: microsomes

Structure (SMILES)	microsomal intrinsic clearance
NCCNC(=O)O[C@H]1CCC[C@@]2(C1)OOC1(O2)C2CC3CC(C2)CC1C3 (some centres not stated)	23.1 µL/min/mg

Tested on: Plasmodium berghei
Assay: Antiplasmodial activity against Plasmodium berghei infected in female Swiss Webster mouse model assessed as cure rate at 40 mg/kg, po measured upto 30 days relative to control
Assay type: functional
Conditions: time <= 30 day

Structure (SMILES)	Activity
CC(C)(N)CNC(=O)C[C@H]1CC[C@]2(CC1)OO[C@]1(O2)C2CC3CC(C2)CC1C3	100%

Tested on: not listed separately
Assay: Oral bioavailability in male CD1 mouse at 10 mg/kg measured upto 24 hrs
Assay type: ADME, organism-based
Conditions: in vivo
Method in brief: as §1

Structure (SMILES)	F
CC(C)(N)CNC(=O)O[C@@H]1CCC[C@]2(C1)OOC1(O2)C2CC3CC(C2)CC1C3 (some centres not stated)	39.3%
NCCNC(=O)O[C@H]1CCC[C@@]2(C1)OOC1(O2)C2CC3CC(C2)CC1C3 (some centres not stated)	43.1%
CC(C)(N)CNC(=O)O[C@H]1CCC[C@@]2(C1)OOC1(O2)C2CC3CC(C2)CC1C3 (some centres not stated)	38.9%

Tested on: not listed separately
Assay: Oral bioavailability in rat at 17.4 mg/kg by LC-MS analysis
Assay type: ADME, organism-based
Conditions: in vivo

Structure (SMILES)	bioavailability
CC(C)(N)CNC(=O)C[C@H]1CC[C@]2(CC1)OO[C@]1(O2)C2CC3CC(C2)CC1C3	35%

Tested on: Plasmodium berghei
Assay: Antiplasmodial activity against Plasmodium berghei infected in female Swiss Webster mouse model assessed as survival at 20 mg/kg, po administered once daily for 1 day
Conditions: not given

Structure (SMILES)	Survival
CC(C)(N)CNC(=O)O[C@@H]1CCC[C@]2(C1)OOC1(O2)C2CC3CC(C2)CC1C3 (some centres not stated)	12 days
CC(C)(N)CNC(=O)O[C@H]1CCC[C@@]2(C1)OOC1(O2)C2CC3CC(C2)CC1C3 (some centres not stated)	20 days

Tested on: not listed separately
Assay: Toxicity in female Swiss Webster mouse infected with Plasmodium berghei assessed as drug tolerance at 10 mg/kg, po administered once daily for 2 days and measured upto 30 days
Assay type: organism-based
Conditions: in vivo, 720 h, time 30 day
Method in brief: as §2

Structure (SMILES)	Activity
CC(C)(N)CNC(=O)C[C@H]1CC[C@]2(CC1)OO[C@]1(O2)C2CC3CC(C2)CC1C3	Non-Toxic
NCCNC(=O)O[C@H]1CCC[C@@]2(C1)OOC1(O2)C2CC3CC(C2)CC1C3 (some centres not stated)	Non-Toxic
CC(C)(N)CNC(=O)O[C@H]1CCC[C@@]2(C1)OOC1(O2)C2CC3CC(C2)CC1C3 (some centres not stated)	Non-Toxic

Tested on: not listed separately
Assay: AUClast in male CD1 mouse at 10 mg/kg, po measured upto 24 hrs
Assay type: ADME, organism-based
Conditions: in vivo
Method in brief: as §1

Structure (SMILES)	AUClast
CC(C)(N)CNC(=O)O[C@@H]1CCC[C@]2(C1)OOC1(O2)C2CC3CC(C2)CC1C3 (some centres not stated)	555 ng·h/mL
NCCNC(=O)O[C@H]1CCC[C@@]2(C1)OOC1(O2)C2CC3CC(C2)CC1C3 (some centres not stated)	1038 ng·h/mL
CC(C)(N)CNC(=O)O[C@H]1CCC[C@@]2(C1)OOC1(O2)C2CC3CC(C2)CC1C3 (some centres not stated)	818 ng·h/mL

Tested on: not listed separately
Assay: Toxicity in female Swiss Webster mouse infected with Plasmodium berghei assessed as drug tolerance at 20 mg/kg, […]
Assay type: organism-based
Conditions: in vivo, po

Structure (SMILES)	Activity
CC(C)(N)CNC(=O)O[C@@H]1CCC[C@]2(C1)OOC1(O2)C2CC3CC(C2)CC1C3 (some centres not stated)	Non-Toxic
CC(C)(N)CNC(=O)O[C@H]1CCC[C@@]2(C1)OOC1(O2)C2CC3CC(C2)CC1C3 (some centres not stated)	Non-Toxic
